Results reported in ChEMBL document CHEMBL4138058, “Design and synthesis of novel selective estrogen receptor degradation inducers based on the diphenylheptane skeleton” (Medchemcomm, 2017).

Target: T1, Vitamin D3 receptor (Homo sapiens) (UniProt P11473)
T1 sequence (whole entry): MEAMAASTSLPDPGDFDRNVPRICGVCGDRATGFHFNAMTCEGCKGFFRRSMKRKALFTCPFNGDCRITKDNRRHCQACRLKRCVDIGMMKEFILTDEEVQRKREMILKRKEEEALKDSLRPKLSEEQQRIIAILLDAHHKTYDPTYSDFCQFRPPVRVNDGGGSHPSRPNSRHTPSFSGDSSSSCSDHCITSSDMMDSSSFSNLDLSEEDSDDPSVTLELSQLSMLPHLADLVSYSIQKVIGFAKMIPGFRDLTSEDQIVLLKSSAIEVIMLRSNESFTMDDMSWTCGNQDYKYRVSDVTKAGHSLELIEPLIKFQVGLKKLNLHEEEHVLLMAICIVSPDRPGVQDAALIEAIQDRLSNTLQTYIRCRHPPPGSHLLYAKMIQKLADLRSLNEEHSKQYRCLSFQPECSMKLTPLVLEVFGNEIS
Test: Downregulation of VDR expression in human MCF7 cells at 1 uM after 6 hrs by Western blot method relative to lamin B
Assay type: cell-based
How it was run: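 MCF-7 cells kept in DMEM with 10% FBS, kanamycin and 10 μg/mL insulin, then exposed to compounds for 6 h. Lysates made in SDS buffer (0.1 M Tris-HCl pH 8.0, 10% glycerol, 1% SDS), boiled, BCA-normalized and run on SDS-PAGE. Blots probed with anti-ERα, AR, AhR or VDR and β-actin or lamin B. Chemiluminescence quantified as target/loading-protein ratio; means ± S.E., n=3.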

Question: How did the Activity turn out when `CCCCCCCCCCNCCOc1ccc(C(CCC)(CCC)c2ccc(O)c(C)c2)cc1C` was run?
Answer: 100%
